Test results taken from ChEMBL document CHEMBL1649142, “Relationship between susceptibility to daptomycin in vitro and activity in vivo in a rabbit model of aortic valve endocarditis” (Antimicrob Agents Chemother, 2009).
Values after ≈ are worked out from the molar mass of the structure shown.

Key:
[1] = Cmax in New Zealand rabbit at 18 mg/kg/day, iv […] measured after 15 mins […] by HPLC; assay type: ADME, organism-based, Oryctolagus cuniculus; design: dose 18 mg/kg/day, route intravenous; conditions: in vivo
Summary of the method: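 A single IV bolus (1 to 2 min, marginal ear vein) was given to healthy New Zealand White rabbits, three per group. Plasma was drawn from 0.25 to 6 h and assayed by validated HPLC. The reported value is the mean plasma concentration 15 min after the end of infusion, not a multi-day steady-state peak.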

[2] = Half life in New Zealand rabbit at 12 mg/kg/day, iv […] by HPLC; assay type: ADME, organism-based, Oryctolagus cuniculus; design: route intravenous; conditions: in vivo
Summary of the method: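 Uninfected New Zealand White rabbits (n = 3 per group) were dosed once by IV bolus. Plasma was collected at 0.25, 0.5, 1, 2, 4 and 6 h and measured by validated HPLC. Half-life was obtained by noncompartmental analysis, with kel taken from the slope of the terminal log concentration-time curve.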

[3] = AUC in New Zealand rabbit at 12 mg/kg/day, iv for 4 days by HPLC; assay type: ADME, organism-based, Oryctolagus cuniculus; design: route intravenous; conditions: plasma
[4] = AUC in New Zealand rabbit at 18 mg/kg/day, iv for 4 days by HPLC; assay type: ADME, organism-based, Oryctolagus cuniculus; design: route intravenous; conditions: plasma
[5] = AUC in human at 6 mg/kg, iv by HPLC; assay type: ADME, organism-based; design: dose 6 mg/kg, route intravenous; conditions: plasma
[6] = AUC in human at 10 mg/kg, iv by HPLC; assay type: ADME, organism-based; design: dose 10 mg/kg, route intravenous; conditions: plasma
Staphylococcus aureus [7] = assay: Antimicrobial activity against rifampin-susceptible Staphylococcus aureus A by Etest
Staphylococcus aureus [8] = assay: Antimicrobial activity against rifampin-susceptible Staphylococcus aureus A by broth dilution method
Staphylococcus aureus [9] = assay: Antimicrobial activity against rifampin-resistant Staphylococcus aureus B; assay type: functional
Staphylococcus aureus [10] = assay: Antimicrobial activity against Staphylococcus aureus A0.5/B2.0 infected in New Zealand rabbit dual-infection aortic valve endocarditis model assessed as bacterial count in endocardial vegetation at 12 mg/kg/day, iv for 4 days (reference value: 7.8+/-0.4 log10 CFU/g); assay type: functional, Aorta
Staphylococcus aureus [11] = assay: Antimicrobial activity against Staphylococcus aureus A0.5/B2.0 infected in New Zealand rabbit dual-infection aortic valve endocarditis model assessed as bacterial count in spleen at 12 mg/kg/day, iv for 4 days (reference value: 6.0+/-0.3 log10 CFU/g); assay type: functional
Staphylococcus aureus [12] = assay: Antimicrobial activity against Staphylococcus aureus A0.5/B2.0 infected in New Zealand rabbit dual-infection aortic valve endocarditis model assessed as bacterial count in kidney at 12 mg/kg/day, iv for 4 days (reference value: 6.3+/-1.0 log10 CFU/g); assay type: functional
Staphylococcus aureus [13] = assay: Antimicrobial activity against Staphylococcus aureus A0.5/B2.0 infected in New Zealand rabbit dual-infection aortic valve endocarditis model assessed as bacterial count of strain A0.5 in endocardial vegetation at 12 mg/kg/day, iv for 4 days (reference value: 280 log10 CFU); assay type: functional, Aorta
Staphylococcus aureus [14] = assay: Antimicrobial activity against Staphylococcus aureus A0.5/B2.0 infected in New Zealand rabbit dual-infection aortic valve endocarditis model assessed as bacterial count of strain A0.5 in spleen at 12 mg/kg/day, iv for 4 days (reference value: 333 log10 CFU); assay type: functional
Staphylococcus aureus [15] = assay: Antimicrobial activity against Staphylococcus aureus A0.5/B2.0 infected in New Zealand rabbit dual-infection aortic valve endocarditis model assessed as bacterial count of strain B2.0 in endocardial vegetation at 12 mg/kg/day, iv for 4 days (reference value: 320 log10 CFU); assay type: functional, Aorta
Staphylococcus aureus [16] = assay: Antimicrobial activity against Staphylococcus aureus A0.5/B2.0 infected in New Zealand rabbit dual-infection aortic valve endocarditis model assessed as bacterial count of strain B2.0 in spleen at 12 mg/kg/day, iv for 4 days (reference value: 627 log10 CFU); assay type: functional
Staphylococcus aureus [17] = assay: Antimicrobial activity against Staphylococcus aureus A0.5 infected in New Zealand rabbit aortic valve endocarditis model assessed as bacterial count in endocardial vegetation at 12 mg/kg/day, iv for 4 days (reference value: 6.9+/-0.7 log10 CFU/g); assay type: functional
Staphylococcus aureus [18] = assay: Antimicrobial activity against Staphylococcus aureus A0.5 infected in New Zealand rabbit aortic valve endocarditis model assessed as bacterial count in endocardial vegetation at 18 mg/kg/day, iv for 4 days (reference value: 6.9+/-0.7 log10 CFU/g); assay type: functional
Staphylococcus aureus [19] = assay: Antimicrobial activity against Staphylococcus aureus A0.5 infected in New Zealand rabbit aortic valve endocarditis model assessed as bacterial count in spleen at 12 mg/kg/day, iv for 4 days (reference value: 6.1+/-0.2 log10 CFU/g); assay type: functional
Staphylococcus aureus [20] = assay: Antimicrobial activity against Staphylococcus aureus A0.5 infected in New Zealand rabbit aortic valve endocarditis model assessed as bacterial count in spleen at 18 mg/kg/day, iv for 4 days (reference value: 6.1+/-0.2 log10 CFU/g); assay type: functional
Staphylococcus aureus [21] = assay: Antimicrobial activity against Staphylococcus aureus A0.5 infected in New Zealand rabbit aortic valve endocarditis model assessed as bacterial count in spleen at 12 mg/kg/day, iv for 4 days (reference value: 5.7+/-0.7 log10 CFU/g); assay type: functional
Staphylococcus aureus [22] = assay: Antimicrobial activity against Staphylococcus aureus A0.5 infected in New Zealand rabbit aortic valve endocarditis model assessed as bacterial count in spleen at 18 mg/kg/day, iv for 4 days (reference value: 5.7+/-0.7 log10 CFU/g); assay type: functional
Staphylococcus aureus [23] = assay: Antimicrobial activity against Staphylococcus aureus B2.0 infected in New Zealand rabbit aortic valve endocarditis model assessed as bacterial count in endocardial vegetation at 12 mg/kg/day, iv for 4 days (reference value: 7.3+/-1.0 log10 CFU/g); assay type: functional, Aorta
Staphylococcus aureus [24] = assay: Antimicrobial activity against Staphylococcus aureus B2.0 infected in New Zealand rabbit aortic valve endocarditis model assessed as bacterial count in endocardial vegetation at 18 mg/kg/day, iv for 4 days (reference value: 7.3+/-1.0 log10 CFU/g); assay type: functional, Aorta
Staphylococcus aureus [25] = assay: Antimicrobial activity against Staphylococcus aureus B2.0 infected in New Zealand rabbit aortic valve endocarditis model assessed as bacterial count in spleen at 12 mg/kg/day, iv for 4 days (reference value: 5.4+/-0.2 log10 CFU/g); assay type: functional
Staphylococcus aureus [26] = assay: Antimicrobial activity against Staphylococcus aureus B2.0 infected in New Zealand rabbit aortic valve endocarditis model assessed as bacterial count in spleen at 18 mg/kg/day, iv for 4 days (reference value: 5.4+/-0.2 log10 CFU/g); assay type: functional
Staphylococcus aureus [27] = assay: Antimicrobial activity against Staphylococcus aureus B2.0 infected in New Zealand rabbit aortic valve endocarditis model assessed as bacterial count in kidney at 12 mg/kg/day, iv for 4 days (reference value: 5.1+/-0.6 log10 CFU/g); assay type: functional
Staphylococcus aureus [28] = assay: Antimicrobial activity against Staphylococcus aureus B2.0 infected in New Zealand rabbit aortic valve endocarditis model assessed as bacterial count in kidney at 18 mg/kg/day, iv for 4 days (reference value: 5.1+/-0.6 log10 CFU/g); assay type: functional

CCCCCCCCCC(=O)N[C@@H](Cc1c[nH]c2ccccc12)C(=O)N[C@H](CC(N)=O)C(=O)N[C@@H](CC(=O)O)C(=O)N[C@@H]1C(=O)NCC(=O)N[C@@H](CCCN)C(=O)N[C@@H](CC(=O)O)C(=O)N[C@H](C)C(=O)N[C@@H](CC(=O)O)C(=O)NCC(=O)N[C@H](CO)C(=O)N[C@@H]([C@H](C)CC(=O)O)C(=O)N[C@@H](CC(=O)c2ccccc2N)C(=O)O[C@@H]1C
Cmax [1]: 149 µg/mL | half-life [2]: 5 h | AUC at 96 h [3]: 719 µg·h/mL | AUC at 96 h [4]: 965 µg·h/mL | AUC [5]: 632 µg·h/mL | AUC [6]: 1040 µg·h/mL | MIC (Staphylococcus aureus [7]): 0.5 µg/mL (≈ 0.309 µM) | MIC (Staphylococcus aureus [8]): 0.5 µg/mL (≈ 0.309 µM) | MIC (Staphylococcus aureus [9]): 2 µg/mL (≈ 1.23 µM) | log10CFU/g (Staphylococcus aureus [10]): 5.3 | log10CFU/g (Staphylococcus aureus [11]): 2.3 | log10CFU/g (Staphylococcus aureus [12]): 1.7 | log10CFU/g (Staphylococcus aureus [13]): 2.3 | log10CFU/g (Staphylococcus aureus [14]): 1 | log10CFU/g (Staphylococcus aureus [15]): 1.7 | log10CFU/g (Staphylococcus aureus [16]): 0 | log10CFU/g (Staphylococcus aureus [17]): 0 | log10CFU/g (Staphylococcus aureus [18]): 0 | log10CFU/g (Staphylococcus aureus [19]): 0 | log10CFU/g (Staphylococcus aureus [20]): 0 | log10CFU/g (Staphylococcus aureus [21]): 0 | log10CFU/g (Staphylococcus aureus [22]): 0 | log10CFU/g (Staphylococcus aureus [23]): 6.3 | log10CFU/g (Staphylococcus aureus [24]): 4.4 | log10CFU/g (Staphylococcus aureus [25]): 3.2 | log10CFU/g (Staphylococcus aureus [26]): 2.3 | log10CFU/g (Staphylococcus aureus [27]): 2.1 | log10CFU/g (Staphylococcus aureus [28]): 2.5
